Key:
Settings in all cases: in vivo
[1] = tested on: Rattus norvegicus; assay: Biodistribution in pregnant Sprague-Dawley rat bone marrow at 5 mg/kg, po administered as single dose measured after 4 hrs; type: ADME, organism-based; design: dose 5 mg/kg, dosed compound name [14C]-apixaban, route oral
[2] = tested on: Thymus; assay: Biodistribution in male Sprague-Dawley rat thymus at 5 mg/kg, po administered as single dose measured after 1 hr; type: ADME, organism-based; design: dose 5 mg/kg, dosed compound name [14C]-apixaban, route oral
[3] = tested on: Brain; assay: Biodistribution in male Sprague-Dawley rat brain at 5 mg/kg, po administered as single dose measured after 8 hrs; type: ADME, organism-based; design: dose 5 mg/kg, dosed compound name [14C]-apixaban, route oral
[4] = tested on: Rattus norvegicus; assay: Biodistribution in fetal blood of pregnant Sprague-Dawley rat at 5 mg/kg, po administered as single dose measured after 24 hrs; type: ADME, organism-based; design: dose 5 mg/kg, dosed compound name [14C]-apixaban, route oral
Summary of the method: (§1)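 Quantitative whole-body autoradiography was run after a single 5 mg/kg (100 μCi/kg) oral gavage to fasted female or pregnant SD rats, one rat per time point. Carcasses were frozen in hexane/dry ice, and 40 µm sagittal sections were dried at −20°C for at least 48 h. Sections were exposed to a phosphor plate alongside [14C]glucose standards (0.001–6.5 µCi/g). Results are µg eq/g, with LLOQ 0.037 µg eq/g.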

[5] = tested on: Rattus norvegicus; assay: Biodistribution in pregnant Sprague-Dawley rat amnion at 5 mg/kg, po administered as single dose measured after 8 hrs; type: ADME, organism-based; design: dose 5 mg/kg, dosed compound name [14C]-apixaban, route oral
[6] = tested on: Rattus norvegicus; assay: Biodistribution in male Sprague-Dawley rat pituitary gland at 5 mg/kg, po administered as single dose measured after 24 hrs; type: ADME, organism-based; design: dose 5 mg/kg, dosed compound name [14C]-apixaban, route oral
Summary of the method: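 Fasted male SD rats (225-252 g) each received one oral gavage dose of [14C]apixaban, 5 mg/kg (100 μCi/kg), in 0.5% Tween 80/Labrafil vehicle. One rat was killed per time point, from 0.5 to 168 h. Frozen carcasses were cut into 40 µm sagittal whole-body sections and read by QWBA phosphor imaging against [14C]glucose calibrants. Results are in µg apixaban eq/g; BLQ <0.037 µg eq/g.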

[7] = tested on: Brain; assay: Biodistribution in female Sprague-Dawley rat brain at 5 mg/kg, po administered as single dose measured after 0.5 hrs; type: ADME, organism-based; design: dose 5 mg/kg, dosed compound name [14C]-apixaban, route oral
Summary of the method: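 [14C]Apixaban (1.0 mg/mL, 20 μCi/mL in 0.5% Tween 80 in Labrafil) given as a single oral gavage of 5 mg/kg (100 μCi/kg) to fasted female SD rats, one rat per time point. Carcasses were frozen in hexane/dry ice and cut into 40 µm sagittal sections for QWBA against [14C]glucose standards. Brain radioactivity is reported as µg eq/g, with LLOQ 0.037 µg eq/g.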

[8] = tested on: Muscle tissue; assay: Biodistribution in female Sprague-Dawley rat muscle at 5 mg/kg, po administered as single dose measured after 0.5 hrs; type: ADME, organism-based; design: dose 5 mg/kg, dosed compound name [14C]-apixaban, route oral
Summary of the method: (§2)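 [¹⁴C]Apixaban given by oral gavage at 5 mg/kg (100 μCi/kg) in 0.5% Tween 80 in Labrafil (1.0 mg/mL dosing solution) to rats fasted overnight through 4 h post-dose. One rat per time point; carcass frozen in hexane/dry ice. Quantitative whole-body autoradiography used 40 µm sagittal sections and a phosphor imaging plate calibrated with [¹⁴C]glucose standards (0.001–6.5 μCi/g). Read-out in µg eq apixaban/g; LLOQ 0.037 μg eq/g.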

[9] = Drug excretion in Sprague-Dawley rat urine at 30 mg/kg, po administered as single dose after 0 to 168 hrs
[10] = tested on: Rattus norvegicus; assay: Biodistribution in pregnant Sprague-Dawley rat bone marrow at 5 mg/kg, po administered as single dose measured after 48 hrs; type: ADME, organism-based; design: dose 5 mg/kg, dosed compound name [14C]-apixaban, route oral
Summary of the method: (§3)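 Fasted pregnant SD rats (n=6, 270-319 g) each received one oral gavage dose of [14C]apixaban, 5 mg/kg (100 μCi/kg), in 0.5% Tween 80/Labrafil. One rat was killed at each of 0.5, 1, 4, 8, 24 and 48 h. Carcasses were frozen in hexane/dry ice, cut into 40 µm sagittal sections, exposed to phosphor plates and quantified against [14C]glucose standards as µg eq/g. LLOQ was 0.037 µg eq/g.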

[11] = tested on: Harderian gland; assay: Biodistribution in male Sprague-Dawley rat harderian gland at 5 mg/kg, po administered as single dose measured after 1 hr; type: ADME, organism-based; design: dose 5 mg/kg, dosed compound name [14C]-apixaban, route oral; summary of the method: as §2
[12] = tested on: Heart; assay: Biodistribution in pregnant Sprague-Dawley rat heart at 5 mg/kg, po administered as single dose measured after 8 hrs; type: ADME, organism-based; design: dose 5 mg/kg, dosed compound name [14C]-apixaban, route oral
[13] = tested on: Rattus norvegicus; assay: Biodistribution in female Sprague-Dawley rat kidney cortex at 5 mg/kg, po administered as single dose measured after 24 hrs; type: ADME, organism-based; design: dose 5 mg/kg, dosed compound name [14C]-apixaban, route oral; summary of the method: as §1
[14] = tested on: Rattus norvegicus; assay: Biodistribution in fetal blood of pregnant Sprague-Dawley rat at 5 mg/kg, po administered as single dose measured after 4 hrs; type: ADME, organism-based; design: dose 5 mg/kg, dosed compound name [14C]-apixaban, route oral
Summary of the method: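 Pregnant rats, 270-319 g and fasted overnight, received [14C]apixaban by oral gavage at 100 μCi/kg in 0.5% Tween 80/Labrafil. One dam per time point was euthanized and frozen in hexane/dry ice. Fetal tissue radioactivity was measured by QWBA on 40 µm sagittal sections calibrated with [14C]glucose standards. Values are in µg eq/g, with LLOQ 0.037 μg eq/g.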

[15] = tested on: Rattus norvegicus; assay: Biodistribution in pregnant Sprague-Dawley rat kidney cortex at 5 mg/kg, po administered as single dose measured after 0.5 hrs; type: ADME, organism-based; design: dose 5 mg/kg, dosed compound name [14C]-apixaban, route oral
[16] = tested on: Brain; assay: Biodistribution in pregnant Sprague-Dawley rat brain at 5 mg/kg, po administered as single dose measured after 48 hrs; type: ADME, organism-based; design: dose 5 mg/kg, dosed compound name [14C]-apixaban, route oral; summary of the method: as §3
[17] = tested on: Spleen; assay: Biodistribution in male Sprague-Dawley rat spleen at 5 mg/kg, po administered as single dose measured after 4 hrs; type: ADME, organism-based; design: dose 5 mg/kg, dosed compound name [14C]-apixaban, route oral
Summary of the method: (§4)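 [14C]apixaban (1.0 mg/mL, 20 μCi/mL) in 0.5% Tween 80 in Labrafil, given by oral gavage at 100 μCi/kg to male rats (225-252 g) fasted overnight through 4 h post-dose. One rat per time point. Carcasses frozen in hexane/dry ice and cut into 40 µm sagittal sections. QWBA read on phosphor plates against [14C]glucose standards, reported as µg eq/g. LLOQ 0.037 µg eq/g.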

[18] = tested on: Lung; assay: Biodistribution in male Sprague-Dawley rat lung at 5 mg/kg, po administered as single dose measured after 24 hrs; type: ADME, organism-based; design: dose 5 mg/kg, dosed compound name [14C]-apixaban, route oral; summary of the method: as §4
[19] = tested on: Rattus norvegicus; assay: Biodistribution in pregnant Sprague-Dawley rat salivary gland at 5 mg/kg, po administered as single dose measured after 48 hrs; type: ADME, organism-based; design: dose 5 mg/kg, dosed compound name [14C]-apixaban, route oral
Summary of the method: (§5)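 Pregnant SD rats (270-319 g) were fasted overnight and given one oral gavage of 5 mg/kg (100 μCi/kg) in 0.5% Tween 80 in Labrafil. One rat was euthanized per time point (0.5, 1, 4, 8, 24, 48 h) and the carcass frozen. 40 µm sagittal sections were phosphor-imaged against [14C]glucose standards and results reported as µg eq/g; LLOQ 0.037 µg eq/g.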

[20] = tested on: Rattus norvegicus; assay: Biodistribution in pregnant Sprague-Dawley rat pituitary gland at 5 mg/kg, po administered as single dose measured after 48 hrs; type: ADME, organism-based; design: dose 5 mg/kg, dosed compound name [14C]-apixaban, route oral; summary of the method: as §5
[21] = tested on: Heart; assay: Biodistribution in male Sprague-Dawley rat heart at 5 mg/kg, po administered as single dose measured after 4 hrs; type: ADME, organism-based; design: dose 5 mg/kg, dosed compound name [14C]-apixaban, route oral; summary of the method: as §4
[22] = tested on: Brain; assay: Biodistribution in male Sprague-Dawley rat brain at 5 mg/kg, po administered as single dose measured after 4 hrs; type: ADME, organism-based; design: dose 5 mg/kg, dosed compound name [14C]-apixaban, route oral
[23] = tested on: Muscle tissue; assay: Biodistribution in male Sprague-Dawley rat muscle at 5 mg/kg, po administered as single dose measured after 1 hr; type: ADME, organism-based; design: dose 5 mg/kg, dosed compound name [14C]-apixaban, route oral; summary of the method: as §4
[24] = tested on: Lung; assay: Biodistribution in female Sprague-Dawley rat lung at 5 mg/kg, po administered as single dose measured after 4 hrs; type: ADME, organism-based; design: dose 5 mg/kg, dosed compound name [14C]-apixaban, route oral; summary of the method: as §2
[25] = Drug excretion in Sprague-Dawley rat feces at 30 mg/kg, po administered as single dose after 0 to 168 hrs

For `COc1ccc(-n2nc(C(N)=O)c3c2C(=O)N(c2ccc(N4CCCC[14C]4=O)cc2)CC3)cc1`, which Radiolabel recovery [1] is on record?
Its Radiolabel recovery is 0.46 ugequiv/g.

What about the Radiolabel recovery [2] of the same compound?
Its Radiolabel recovery is 0.46 ugequiv/g.

And the Radiolabel recovery [3]?
The Radiolabel recovery was under 0.037 ugequiv/g.

And the Radiolabel recovery [4]?
Its Radiolabel recovery is “Not detected assumed BLQ”.

And the Radiolabel recovery [5]?
The Radiolabel recovery was 2.12 ugequiv/g.

What about the Radiolabel recovery [6] of the same compound?
Its Radiolabel recovery is “Not detected assumed BLQ”.

And the Radiolabel recovery [7]?
Its Radiolabel recovery is under 0.037 ugequiv/g.

What about the Radiolabel recovery [8] of the same compound?
Its Radiolabel recovery is 0.23 ugequiv/g.

And the Radiolabel recovery [9]?
Its Radiolabel recovery is 14%.

And the Radiolabel recovery [10]?
Its Radiolabel recovery is “Not detected assumed BLQ”.

And the Radiolabel recovery [11]?
The Radiolabel recovery was 0.69 ugequiv/g.

And the Radiolabel recovery [12]?
The Radiolabel recovery was 0.06 ugequiv/g.

And the Radiolabel recovery [13]?
Its Radiolabel recovery is “Not detected assumed BLQ”.

What about the Radiolabel recovery [14] of the same compound?
The Radiolabel recovery was 0.51 ugequiv/g.

What about the Radiolabel recovery [15] of the same compound?
The Radiolabel recovery was 2.11 ugequiv/g.

And the Radiolabel recovery [16]?
The Radiolabel recovery was “Not detected assumed BLQ”.

What about the Radiolabel recovery [17] of the same compound?
The Radiolabel recovery was 0.28 ugequiv/g.

What about the Radiolabel recovery [18] of the same compound?
The Radiolabel recovery was under 0.037 ugequiv/g.

What about the Radiolabel recovery [19] of the same compound?
The Radiolabel recovery was “Not detected assumed BLQ”.

And the Radiolabel recovery [20]?
The Radiolabel recovery was “Not sampled as not visualised in autoradiograph”.

What about the Radiolabel recovery [21] of the same compound?
The Radiolabel recovery was 0.45 ugequiv/g.

What about the Radiolabel recovery [22] of the same compound?
The Radiolabel recovery was under 0.037 ugequiv/g.

What about the Radiolabel recovery [23] of the same compound?
Its Radiolabel recovery is 0.43 ugequiv/g.

And the Radiolabel recovery [24]?
Its Radiolabel recovery is 0.51 ugequiv/g.

What about the Radiolabel recovery [25] of the same compound?
Its Radiolabel recovery is 74%.

Source: ChEMBL document CHEMBL3525963, “Tissue distribution and elimination of [14C]apixaban in rats” (Drug Metab Dispos, 2011)
